Tests used:
[1] = tested on: U87MG; assay: MTT growth inhibition assay, U87MG; assay type: cell-based, human; conditions: read-out: IC50, cytotoxicity U87MG, 72 hours, listed as 6 (BAP2)
Outline: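 U87MG seeded at 5000 cells/well, incubated overnight at 37 °C and 5% CO2, then given test compound or vehicle for 72 h. MTT (3 mg/mL) was added for 4 h at 37 °C. Formazan was dissolved in DMSO with 15 min shaking at room temperature and read at 570 nm. Inhibition was calculated as [1-(At-Ab)/(Ac-Ab)]×100 against untreated and blank wells.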

[2] = biological target: wild-type PDI (Homo sapiens, UniProt P07237); assay: Thermal shift assay, wild-type PDI; assay type: binding
Sequence of wild-type PDI (P07237 18-508): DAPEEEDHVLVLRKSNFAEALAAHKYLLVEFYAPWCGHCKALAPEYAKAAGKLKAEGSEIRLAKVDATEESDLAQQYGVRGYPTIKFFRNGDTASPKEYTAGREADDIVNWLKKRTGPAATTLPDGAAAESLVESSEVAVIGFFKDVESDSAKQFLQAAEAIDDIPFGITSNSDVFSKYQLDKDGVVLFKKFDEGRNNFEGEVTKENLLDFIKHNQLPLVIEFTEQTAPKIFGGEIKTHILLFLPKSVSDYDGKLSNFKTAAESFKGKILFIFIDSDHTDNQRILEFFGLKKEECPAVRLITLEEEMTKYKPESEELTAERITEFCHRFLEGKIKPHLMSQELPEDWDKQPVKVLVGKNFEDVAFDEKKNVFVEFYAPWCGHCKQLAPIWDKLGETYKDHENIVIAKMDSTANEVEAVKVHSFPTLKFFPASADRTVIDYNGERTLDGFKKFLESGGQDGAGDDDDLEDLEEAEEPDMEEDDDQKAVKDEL
Outline: (§1)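 Purified PDI (wild-type, C53S/C397S or H256A; 0.5 mg/mL in 50 mM Tris, pH 7.0) was mixed with compound in DMSO and ROX dye. Samples were heated from 25 to 99 °C at 1 °C/min. Boltzmann melting temperature was compared with the 5% DMSO control.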

[3] = biological target: T1, H256A PDI (Homo sapiens, UniProt P07237, H256A); assay: Thermal shift assay, H256A PDI; assay type: binding; conditions: 100 μM
T1 sequence (P07237 18-508 H256A): as the sequence (P07237 18-508) above, with H239A counted along it
Outline: as §1

[4] = biological target: C53S/C397S PDI (Homo sapiens, UniProt P07237, C397S/C53S); assay: Thermal shift assay, C53S/C397S PDI; assay type: binding; conditions: 100 μM
Sequence of C53S/C397S PDI (P07237 18-508 C53S/C397S): as the sequence (P07237 18-508) above, with C36S, C380S counted along it
Outline: as §1

[5] = tested on: GRP78; assay: Western blot, GRP78 expression; assay type: cell-based, human; conditions: U87MG cells; 20 μM (PACMA31 1.0 μM), 24 hours
Outline: (§2)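 Treated U87MG cells were lysed by sonication in Tris/NaCl/Triton X-100/SDS buffer (pH 7.4) and spun at 13,500×g, 4 °C, 10 min. Protein was quantified by BCA. 30 μg per lane ran on 10% gels and transferred to PVDF. Primary antibodies were applied overnight at 4 °C. Fluorescent secondaries were imaged.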

[6] = tested on: A172 cells; assay: Wound healing assay; assay type: cell-based, human; conditions: 24 hours, BAP2 at 10 μM
Outline: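 A172 cells were seeded at 50,000/well, grown overnight, then kept in serum-free DMEM for 24 h. A scratch was made and compounds added. Cells grew 24 h, until DMSO-control scratches closed, then were Giemsa-stained and imaged at 10X.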

[7] = tested on: A172 cells; assay: Transwell migration assay; assay type: cell-based, human; conditions: 4 hours, 30 μM
Outline: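 Treated A172 cells (1 x 10^5) were seeded into inserts with 8.0 µm PET membranes in serum-free medium. The lower well held DMEM with 10% FBS, and FBS-free wells served as control. After 4 h, cells were Giemsa-stained and 5 fields per well were imaged at 10X.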

[8] = tested on: GBM cell; assay: Combination with As2O3, GBM cell proliferation; assay type: cell-based
[9] = tested on: D54 cells; assay: Clonogenic survival assay with ionizing radiation; assay type: cell-based; conditions: 1 μM, 0-6 Gy
Outline: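 D54 monolayer cells (37 °C, 5% CO2, mycoplasma-tested, STR-authenticated) were irradiated at 0, 1, 2, 4 or 6 Gy and plated immediately at 200, 200, 400, 600 and 1000 cells/well. Test compounds (1 μM), reference inhibitor (0.05 μM) or DMSO were added. After 10–12 days, colonies were stained with 0.1% crystal violet.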

[10] = biological target: T1, H256A PDI; assay: PDI reductase assay, H256A mutant PDI; assay type: biochemical; conditions: 10 μM
Outline: (§3)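 N-terminal His-tagged human PDI was expressed in E. coli BL21(DE3) pLysS with 1 mM IPTG for 4 h at 37 °C. It was purified on Ni-NTA and dialyzed into 100 mM sodium phosphate, 2 mM EDTA, pH 7.0. PDI (0.4 μM) was preincubated 1 h with compound in phosphate/EDTA buffer with 8 μM DTT. DTT (500 μM) and bovine insulin (130 μM) were then added at room temperature. Aggregation was read at 620 nm. Percent activity came from the 0–80 min change, corrected for DTT alone.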

[11] = biological target: b’ domain of PDI (Homo sapiens, UniProt P07237); assay: ANS spectral scan; assay type: binding; conditions: 5 μM PDI, 100 μM compound
Sequence of b’ domain of PDI (P07237 18-508): as the sequence (P07237 18-508) above
Outline: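 Human PDI was preincubated with 100 μM compound or matching DMSO in TBS at 37 °C for 1 h. ANS was then added, followed by 20 min in the dark at 25 °C. Fluorescence spectrum: Ex 370 nm, Em 400–700 nm.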

[12] = biological target: PDI (Homo sapiens, UniProt P07237); assay: PDI reductase assay after competition with N-acetyl cysteine; assay type: biochemical; conditions: compound 40 μM, 0, 1, 2 or 5 mM NAC
Sequence of PDI (P07237 18-508): as above
Outline: as §3

[13] = tested on: EIF2α; assay: Western blot, phosphorylation of EIF2α; assay type: cell-based, human; conditions: U87MG and A172 cells; 20 μM (PACMA31 1.0 μM), 2 hours
Outline: as §2

[14] = tested on: MMP2; assay: Gelatin zymography and Western blot of conditioned media; assay type: cell-based, human; conditions: U87MG cells, 10 μM (PACMA31 0.25 μM), 48 hours
Outline: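 U87MG cells (0.5 x 10^6/well) attached overnight and were serum-starved 12 h before treatment. Cleared conditioned media (5 µg protein) ran on 10% SDS-PAGE with 0.1% gelatin. Gels were washed in 2.5% Triton X-100 Tris/CaCl2/ZnCl2 buffer, incubated overnight at 37 °C, then Coomassie R-250 stained and destained. Cleaved MMP2 in media was also assessed by Western blot.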

[15] = tested on: MMP9; assay: Western blot of cell lysates, MMP9; assay type: cell-based, human; conditions: U87MG cells, 10 μM (PACMA31 0.25 μM), 48 hours
Outline: as §2

N#Cc1cccc(/C=C/C(=O)c2ccc(O)cc2)c1 [Compound 6, (E)-3-(3-(4-Hydroxyphenyl)-3-oxoprop-1-en-1-yl)benzonitrile]
IC50 [1]: 10.3 ± 2.3 µM
increase of melting temperature ([2]; recombinant PDI, dose-dependent, up to 100 μM): more than 1 °C
stabilization (thermal shift) in the H256A mutant [3]: abolished
stabilization (thermal shift) in the C53S/C397S mutant [4]: but not the C53S/C397S mutant
expression of GRP78 [5]: increase in expression of GRP78
wound healing / cell migration [6]: inhibited wound healing
transwell migration [7]: inhibited migration
inhibition of GBM cell proliferation in combination with As2O3 [8]: synergistically
synergy with ionizing radiation (IR) [9]: synergized with IR
activity against H256A mutant PDI [10]: abolished upon mutation
effect on ANS fluorescence [11]: hindered the ability of ANS to fluoresce
activity after competition with N-acetyl cysteine (NAC) ([12]; listed as BAP2): unaffected by up to 5 mM NAC

C#CC(=O)N(c1ccc(OC)cc1OC)C(C(=O)NCC(=O)OCC)c1cccs1 (centres unmarked) [PACMA31, reference compound]
stabilization of PDI to thermal denaturation ([2]; 100 μM): does not stabilize PDI
phosphorylation of EIF2α [13]: did not induce phosphorylation of EIF2α
expression of GRP78 [5]: increase in expression of GRP78
transwell migration [7]: inhibited migration
MMP2 activity and secretion [14]: inhibit MMP2 activity and secretion
MMP9 expression [15]: decreased
effect on ANS fluorescence [11]: did not hinder dye fluorescence
activity after competition with N-acetyl cysteine (NAC) [12]: significantly abolished

From PMC8276234 (Journal of medicinal chemistry, 2019)
